Results from different studies.
Compare with care: the assays were run in different laboratories.
Target: Mitogen-activated protein kinase kinase kinase 9 (MAP3K9, Homo sapiens, UniProt P80192)

With `C#Cc1n[nH]c2c(-c3cn([C@@H](C)c4ccccn4)c(=O)[nH]c3=O)cc(F)cc12` the inhibition was 8% (enzyme activity; inhibitor; 0.1 µM).
The remaining binding of `N#CC1(c2ccccn2)CCN(Cc2cc(C(=O)O)c(=O)n3ccccc23)CC1` is reported as 92% (cell-free assay; competition with immobilised ligand; 1 µM).
The remaining activity of `CC(C)(C)c1cc(C=C(C#N)C#N)cc(Br)c1O` is reported as 90.2% (enzyme activity; inhibitor; 0.5 µM).
The remaining binding of `COc1ncccc1-c1cnn2ccc(N3CCN(C(=O)OC(C)C)CC3)nc12` is reported as 100% (binding; competition with immobilised ligand; 1 µM).
`Cc1nn(C)cc1-c1nc2c(N3CCN(Cc4ccc(Cl)cc4)CC3)c(Cl)cnc2[nH]1` gave a remaining binding of 15% (binding; competition with immobilised ligand; 1 µM).
For `Nc1ncc(-c2nc(N3CCOCC3)nc(N3CCOCC3)n2)c(C(F)F)n1`, the remaining binding was 42% (binding; competition with immobilised ligand; 10 µM).
`Cn1cc(-c2cccc(N3CCc4c(sc5c4CC(C)(C)C5)C3=O)c2CO)cc(Nc2ccncn2)c1=O` has an inhibition of -3% (enzyme activity; inhibitor; 1 µM).
With `COc1cc(Nc2ncc(F)c(Nc3ccc4c(n3)NC(=O)C(C)(C)O4)n2)cc(OC)c1OC` the inhibition was 99% (binding; competition with immobilised ligand; 10 µM).
The remaining binding of `Cn1cncc1[C@](O)(COc1ccc(C#N)cc1-c1ccc(OC(F)(F)F)cc1)c1ccc(C#N)cc1` is reported as 81% (cell-free assay; competition with immobilised ligand; 1 µM).
`Cn1cc(-c2cc(F)cc(N3CCn4c(cc5c4CCCC5)C3=O)c2CO)cc(Nc2ccc(N3CCN(C4COC4)CC3)cn2)c1=O` has an inhibition of 4% (enzyme activity; inhibitor; 0.1 µM).
With `O=c1[nH]c2ccccc2n1C1CCN(Cc2ccc(-c3[nH]c4cc5ncnc5cc4nc3-c3ccccc3)cc2)CC1` the remaining signal was 93.9% (cell-free assay; 0.5 µM).
The inhibition of `C#Cc1n[nH]c2c(-c3cn([C@@H](C)c4ccccc4)c(=O)[nH]c3=O)cc(F)cc12` is reported as 11% (enzyme activity; inhibitor; 0.1 µM).
